Bioassay records from PubChem BioAssay.
Rows were chosen to be rich in hits. Some 1.7% of all compounds tested hit in one or more screens of this group.
LMPTP block – LMPTP phosphatase inhibitors, primary screen, biochemical, fluorescence intensity, uHTS | Low molecular weight phosphotyrosine protein phosphatase (Homo sapiens), P24666 | recombinant LMPTP-A, OMFP fluorogenic substrate | inhibition, % at 20 µM | actives 0.22% (n = 360,000) | AID 651560, 2012;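 active = compounds that cut the enzyme signal by at least half of the control window in the single-dose screen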;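 note: plate controls were DMSO wells with enzyme plus substrate for no effect and substrate without enzyme for full effect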
Target sequence (P24666 whole entry, looked up): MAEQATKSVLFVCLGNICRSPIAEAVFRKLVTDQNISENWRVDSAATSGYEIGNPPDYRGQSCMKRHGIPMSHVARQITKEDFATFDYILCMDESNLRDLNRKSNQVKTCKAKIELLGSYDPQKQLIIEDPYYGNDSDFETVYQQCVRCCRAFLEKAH
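Test system: LMPTP-A, protein tyrosine phosphatase of low molecular weight; Input: 0.625 nM enzyme; Incubation: 50 min dark incubation at room temperature; Signal: endpoint fluorescence intensity from OMFP dephosphorylation; Read-out basis: % inhibition versus control wells.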
Scp1 inh – Scp-1 phosphatase inhibitors, primary screen, biochemical, colorimetric, uHTS. Carboxy-terminal domain RNA polymerase II polypeptide A small phosphatase 1 (Homo …. Recombinant Scp1, phosphopeptide, malachite green phosphate absorbance. inhibition, % at 20 µM. actives 0.88% (n = 340,000). AID 493091, 2011;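 active = inhibition above about 50% at 20 µM, limit read from the data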;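 note: plate controls were DMSO wells with enzyme for no effect and wells lacking enzyme for full effect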
Target sequence (Q9GZU7 76-261 limits assumed): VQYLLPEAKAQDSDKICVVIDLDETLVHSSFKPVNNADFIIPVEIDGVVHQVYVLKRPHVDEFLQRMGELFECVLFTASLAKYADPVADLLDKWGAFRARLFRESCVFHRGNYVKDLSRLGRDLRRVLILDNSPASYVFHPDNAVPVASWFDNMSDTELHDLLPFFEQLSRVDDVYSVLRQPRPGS
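Test system: SCP-1 phosphatase catalytic domain, residues 76-261; measured by: colorimetric phosphate reagent with accelerator and stabiliser, absorbance at 630 nm; timing: enzyme reaction 45 min at room temperature, colour 5 min, stabilisation 30 min; also added: Phosphorylated 17-residue peptide substrate; compound dosing: one concentration, 20 µM, with 1.0% DMSO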
STEP inh – STEP phosphatase inhibitors, primary screen, biochemical, fluorescence intensity, uHTS | recombinant STEP, OMFP fluorogenic substrate | inhibition, % at 20 µM | AID 588621, 2011 | actives 0.25% (n = 360,000) | Tyrosine-protein phosphatase non-receptor type 5 (Homo sapiens), P54829;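 active = inhibition at 20 µM, scaled per plate between control wells, above about 37%, limit read from the data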;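 note: 0% = DMSO with enzyme and substrate and 100% = substrate only without enzyme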
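material = STEP tyrosine phosphatase | reagent = fluorogenic phosphatase substrate OMFP at 25 µM final | doses = single compound dose of 20 µM, 1% DMSO final | schedule = 20 min reaction, room temperature, in the dark | measured by = fluorescence, 480/540 nm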
SUMO1 PPI mod – modulators of SUMO1 protein-protein interactions, primary screen, biochemical, uHTS. inhibition, % at 20 µM. Small ubiquitin-related modifier 1 (Homo sapiens), P63165. SUMO1 binding to a labelled peptide, TR-FRET, 1 h. actives 0.33% (n = 360,000). AID 602429, 2012; in the data active = inhibition above about 37%
Target sequence (P63165 whole entry, looked up): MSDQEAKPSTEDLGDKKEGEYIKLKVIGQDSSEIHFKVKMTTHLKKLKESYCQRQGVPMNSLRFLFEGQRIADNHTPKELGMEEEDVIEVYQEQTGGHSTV
DNMT1 block – human DNMT1 methyltransferase inhibitors, primary screen, biochemical, molecular beacon, fluorescence, HinP1I cleavage, uHTS. DNA (cytosine-5)-methyltransferase 1 (Homo sapiens), P26358. inhibition (reported as % activation of signal), % at 10 µM. actives 0.83% (n = 360,000). AID 588458, 2011; in the data active = inhibition above about 50%
Scp1 confirm – Scp-1 phosphatase inhibitors, retest, confirmation, biochemical, colorimetric, single concentration; AID 540281, 2011; shares compounds with Scp1 inh; actives 61% (n = 2,500); inhibition, % at 20 µM; recombinant SCP-1 catalytic domain, phosphate release, malachite green absorbance;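 note: plate controls were DMSO with enzyme for no effect and buffer wells lacking enzyme for full effect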
MG interference – colorimetric readout interference by compounds, confirmation, artefact control for Scp-1 inhibitor project, biochemical, single concentration; shares compounds with Scp1 inh; Colorimetric interference counterscreen, malachite green absorbance 630 nm; apparent inhibition (interference), % at 20 µM; 2,500 tested, under 10 active;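 note: compounds added after enzyme reaction finished so only phosphate colour detection is probed; plate controls were DMSO wells with completed Scp-1 reaction for no effect and substrate wells lacking enzyme for full effect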
Scp1 DSF – Scp-1 binding by thermal shift, confirmation, orthogonal assay for Scp-1 inhibitor project, biophysical, differential scanning fluorimetry; shares compounds with Scp1 inh; Recombinant SCP1, Sypro Orange thermal shift Tm; thermal shift relative to vanadate control, % at 40 µM; actives 25% (n = 1,500);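 active = substances whose mean melting-temperature shift, as a percentage of the reference inhibitor's shift, reaches about 5.3%, limit read from the data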;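 note: 0% = Tm of DMSO wells and 100% = Tm with sodium orthovanadate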
Beacon interf DR – spectral interference with molecular beacon fluorescence, dose response, artefact control for DNMT1 inhibitor project, biochemical, fluorescent molecular beacon. shares compounds with DNMT1 block. spectral interference counter-screen. IC50, µM. 200 tested, under 10 active. AID 602382, 2012; call rule not given here
DNMT1 inh conf – DNMT1 methyltransferase inhibitor retest, confirmation, biochemical, molecular beacon, fluorescence, single concentration | shares compounds with DNMT1 block | DNMT1 molecular beacon HinP1I cleavage | inhibition, % at 10 µM | actives 8% (n = 2,300) | AID 602385, 2012;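 active = average inhibition of at least 30% in the single-concentration confirmation test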
DNMT1 interf – beacon fluorescence artifact counter-screen | DNMT1 molecular beacon spectral interference counterscreen, fluorescence 485/520 | shares compounds with DNMT1 block | activation (fluorescence interference), % at 10 µM | actives 1% (n = 2,300);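 active = activation of at least 30% at 10 µM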;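 note: DNMT1 catalytic domain with a HinP1I cleavage step and a FAM/dabcyl DNA beacon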
STEP conf – STEP phosphatase inhibitor hit confirmation, biochemical, fluorescence intensity, single concentration. actives 32% (n = 520). shares compounds with STEP inh. recombinant STEP, OMFP fluorogenic substrate. inhibition, % at 20 µM; call rule not given here;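 note: 0% = enzyme with substrate plus DMSO and 100% = substrate without enzyme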
The depositor's hits bear a star; · = no result given.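 Rule for the calls, unless noted: active = inhibition of at least 30% at 20 µM; inactive = the rest.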

SMILES	LMPTP block	Scp1 inh	STEP inh	SUMO1 PPI mod	DNMT1 block	DNMT1 inh conf	DNMT1 interf	others
CCCNC(=O)C1CN(S(=O)(=O)c2ccc(Cl)s2)c2ccccc2O1 (configuration not stated)	0	-8	-4	5	3	·	·
Cc1ccccc1NC(=O)CN1C(=O)S/C(=C\c2cccn2-c2cccc(C(=O)O)c2)C1=O	5	84*	23	2	66*	9	2	Scp1 confirm=74*;MG interference=-11;Scp1 DSF=17*
O=C(N/N=C/C=C/c1ccc([N+](=O)[O-])cc1)c1cccs1	87*	101*	96*	-4	97*	11	1	Scp1 confirm=91*;MG interference=-6;Scp1 DSF=6.4*;STEP conf=-5
COc1cc(C(=O)Nc2ccc3c(c2)C(=O)c2ccccc2C3=O)cc(OC)c1OC	47	88*	74*	2	66*	0	-1	Scp1 confirm=42*;MG interference=-8;Scp1 DSF=0;STEP conf=19
COc1ccc(N2CCN(CCCNC(=O)C(=O)c3c(C)[nH]c4ccccc34)CC2)cc1	0	-3	3	-2	-5	·	·
O=C1Nc2ccc3sc4ccccc4c3c2C1=O	77*	93*	96*	55*	24	·	·	Scp1 confirm=79*;MG interference=-9;Scp1 DSF=8.0*;STEP conf=53*
COc1ccc(Br)cc1C(=O)NC(=S)Nc1ccc(Cl)c(C(=O)O)c1	3	31	8	15	4	·	·
Cc1ccc(NC(=O)N2CCC(NC(=O)c3cccc(F)c3)CC2)cc1	0	-7	0	7	0	·	·
CSc1ccc(NC(=O)CSc2nc3[nH]c(=O)cc(O)c3s2)cc1	48	71*	10	12	52*	2	-2	Scp1 confirm=40*;MG interference=-21;Scp1 DSF=14*
CCCCC(=O)Nc1ccc(C(=O)NNC(=O)c2ccc(C)c(Br)c2)cc1	78*	102*	74*	26	81*	4	0	Scp1 confirm=71*;MG interference=-27;Scp1 DSF=-12;STEP conf=40*
Nc1nnc(CCOc2ccccc2Cl)s1	-1	0	-3	0	2	·	·
Cc1cc(C(=O)N/N=C/c2cc(Br)ccc2OC(=O)c2ccccc2Cl)n[nH]1	6	-7	5	2	30	·	·
CCc1nc2oc3ccccc3c(=O)c2c(=O)n1Cc1ccccc1	-2	-1	0	4	-1	·	·
CC(C)OC(=O)CC1C(=O)NCCN1C(=S)NC(=O)CCc1ccccc1 (configuration not stated)	-1	-7	-2	2	4	·	·	Scp1 confirm=-16;MG interference=-16
Cc1ccc(CCN2CC(C(=O)NCCCN3CCOCC3)CC2=O)cc1 (configuration not stated)	-3	-2	-8	-2	2	·	·	Scp1 confirm=-9;MG interference=-11
Cc1ccc(NC(=O)C(C)Sc2nnc3ccccn23)cc1 (configuration not stated)	0	2	-1	-1	-1	·	·
CCc1ccccc1NC(=O)COc1ccc2oc(-c3ccc(OC)cc3)cc(=O)c2c1	7	74*	5	9	68*	5	5	Scp1 confirm=59*;MG interference=-12;Scp1 DSF=-13
CCC(C)Oc1cccc(OCCCCN2C(=O)NC(C)(C)C2=O)c1 (configuration not stated)	-1	-6	-2	-11	3	·	·
Cc1c(C(=O)NCc2ccc3c(c2)OCCO3)sc(=O)n1Cc1ccccc1F	0	·	1	2	-6	·	·
Cc1ccc(C)c(S(=O)(=O)/N=C(/Nc2ccccc2)c2ccccc2)c1	2	-7	0	0	0	·	·
Cc1ccc(S(=O)(=O)N(CC(=O)NC2CC3CCC2C3)c2ccccc2)cc1 (configuration not stated)	0	·	2	-1	0	·	·
COc1ccc(/C=N/N=C2/NC(=O)C(CC(=O)O)S2)cc1OCc1ccc(Cl)cc1Cl (configuration not stated)	4	66*	80*	17	7	·	·	Scp1 confirm=79*;MG interference=-7;Scp1 DSF=-10;STEP conf=35*
Cc1ccc(NC(=O)C2CCCN2S(=O)(=O)c2ccc3c(c2)n(C)c(=O)c(=O)n3C)c(C)c1 (configuration not stated)	0	-12	-2	4	0	·	·	Scp1 confirm=-10;MG interference=-11
O=C(Nc1cccc(NC(=O)c2cccs2)c1)c1ccc(Br)o1	0	-6	1	4	-1	·	·
CC(=O)N1CCOc2ccc(S(=O)(=O)NCc3ccc(F)cc3)cc21	22	62*	73*	-2	26	·	·	Scp1 confirm=50*;MG interference=-16;Scp1 DSF=-9;STEP conf=30*
SMILES	LMPTP block	Scp1 inh	STEP inh	SUMO1 PPI mod	DNMT1 block	DNMT1 inh conf	DNMT1 interf	others
COc1cccc(Nc2c(Nc3cccc(OC)c3)c(=O)c2=O)c1	78*	92*	97*	16	67*	·	·	Scp1 confirm=68*;MG interference=-11;Scp1 DSF=2;STEP conf=23
COc1ccccc1N1CCN(/N=C/c2ccc([N+](=O)[O-])cc2)CC1	0	4	3	-26	-3	·	·
O=[N+]([O-])c1ccc(O)c(Nc2ncnc3ccccc23)c1	91*	98*	97*	-10	2	·	·	Scp1 confirm=81*;MG interference=-5;Scp1 DSF=3;STEP conf=36*
O=C(Cc1ccc(Cl)cc1)Nc1ccc(Br)cc1	1	-4	-2	0	1	·	·
CCOC(=O)c1sc2nc3c(SCC(=O)O)cc(C(=O)c4ccccc4O)cn3c(=O)c2c1C	93*	53*	98*	102*	186*	60*	-2	Scp1 confirm=59*;MG interference=-7;Scp1 DSF=7.5*;Beacon interf DR=>99;STEP conf=98*
Cc1ccc2nc3c(cc(C(=O)NCCc4ccccc4)c(=N)n3CCN3CCOCC3)c(=O)n2c1	10	-3	8	-8	2	·	·
Cn1c2ccccc2c(=O)c2c(=O)n(C3CCCCCC3)c(C3CCCCC3)nc21	12	97*	60*	-7	68*	1	-5	Scp1 confirm=18;MG interference=6;STEP conf=7
COc1cccc(Nc2nn3c(=O)c4ccccc4nc3s2)c1	18	60*	82*	-8	19	·	·	Scp1 confirm=58*;MG interference=-2;Scp1 DSF=6.1*;STEP conf=47*
O=C(CSCc1ccco1)N1CCc2ccccc21	0	-14	2	2	1	·	·
